Laboratory results from article PMC12949657 (Journal of medicinal chemistry, 2024).
Values after ≈ are worked out from the molar mass of the structure shown.

What was measured:
E. faecium = settings: cited from earlier work
CYP2C19 = CYP2C19 (Homo sapiens, UniProt P33261); experiment: Human cytochrome P450 inhibition assay, 2C19; type: in vitro ADME; settings: human liver microsomes, 0 – 50 μM
[1] = Mouse dose tolerability/proportionality study; type: in vivo
[2] = Mouse plasma protein binding; type: in vitro ADME
CYP1A2 = molecular target: T1, CYP1A2 (Homo sapiens, UniProt P05177); experiment: Human cytochrome P450 inhibition assay, 1A2; type: in vitro ADME; settings: human liver microsomes, 0 – 50 μM
T1 sequence (P05177 1-516): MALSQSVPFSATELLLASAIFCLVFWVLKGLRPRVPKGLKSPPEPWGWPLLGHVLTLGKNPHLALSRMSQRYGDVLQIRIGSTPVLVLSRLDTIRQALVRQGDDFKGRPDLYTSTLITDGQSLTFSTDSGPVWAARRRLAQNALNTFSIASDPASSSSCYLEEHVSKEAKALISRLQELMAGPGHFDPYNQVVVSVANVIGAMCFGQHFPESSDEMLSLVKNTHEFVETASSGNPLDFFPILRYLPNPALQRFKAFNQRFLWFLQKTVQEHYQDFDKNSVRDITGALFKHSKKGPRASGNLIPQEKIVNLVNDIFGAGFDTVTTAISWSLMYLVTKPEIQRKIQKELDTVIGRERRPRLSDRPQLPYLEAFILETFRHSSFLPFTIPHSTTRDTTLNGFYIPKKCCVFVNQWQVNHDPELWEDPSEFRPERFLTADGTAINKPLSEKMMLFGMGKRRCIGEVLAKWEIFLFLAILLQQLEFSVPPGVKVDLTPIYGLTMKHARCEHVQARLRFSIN

E. faecium NCTC 7171 [3] = experiment: Griess assay for intrabacterial NO release; type: cell-based, Enterococcus faecium; settings: 100 μM, 24 h and 48 h
How it was run: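 E. faecium NCTC 7171 was started from a single colony in Mueller-Hinton medium and grown to OD600 0.4. The culture was split into untreated, test compound (100 μM) and DEA-NONOate (100 μM) batches. At 24 h and 48 h, samples were centrifuged and supernatants mixed with fresh Griess reagent for 30 min at rt. A548 was read, and nitrite was estimated against sodium nitrite standards (50–0.78 μM, 2-fold, in Mueller-Hinton).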

[4] = Human plasma protein binding; type: in vitro ADME
E. faecium EN 2966 = experiment: MIC assay, vancomycin-resistant E. faecium EN 2966; type: cell-based, Enterococcus faecium
Klebsiella pneumoniae = experiment: MIC assay, K. pneumoniae; type: cell-based
[5] = tested on: Enterococcus faecium NCTC 7171 (ATCC 19434); experiment: Antibacterial growth inhibition; type: cell-based; settings: ATCC19434|NCTC7171, read-out: E. faecium MIC
CYP2D6 = CYP2D6 (Homo sapiens, UniProt P10635); experiment: Human cytochrome P450 inhibition assay, 2D6; type: in vitro ADME; settings: human liver microsomes, 0 – 50 μM
Pseudomonas aeruginosa = experiment: MIC assay, P. aeruginosa; type: cell-based
CYP2C9 = CYP2C9 (Homo sapiens, UniProt P11712); experiment: Human cytochrome P450 inhibition assay, 2C9; type: in vitro ADME; settings: human liver microsomes, 0 – 50 μM
Staphylococcus aureus = experiment: MIC assay, S. aureus; type: cell-based
Acinetobacter baumannii = experiment: MIC assay, A. baumannii; type: cell-based
CYP3A4 = CYP3A4 (Homo sapiens, UniProt P08684); experiment: Human cytochrome P450 inhibition assay, 3A4; type: in vitro ADME; settings: human liver microsomes, 0 – 50 μM
E. faecium NCTC 7171 [6] = experiment: Minimum bactericidal concentration; type: cell-based; settings: Enterococcus faecium, NCTC7171, read-out: minimal bactericidal concentration (MBC)
How it was run: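 MBC was taken from the broth microdilution MIC plate. Mid-log E. faecium (OD600 0.2–0.3) was diluted 1:1000 into cation-adjusted Mueller-Hinton II broth with 1% IsoVitaleX, with test compound typically at 200–0.1 μg/mL, and incubated overnight at 37 °C. Wells were mixed, serially diluted 10-fold in DPBS and plated on Mueller-Hinton plus 1% IsoVitaleX agar. Colonies were counted after 2 d at 37 °C.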

[7] = Mouse snapshot 5 h PK study; type: in vivo; settings: female, CD-1, mouse, plasma, po, 25 mg/kg
How it was run: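 Two female CD-1 mice received a single oral 25 mg/kg dose in 5% DMA/60% PEG300/35% D5W. Blood was collected into K2EDTA pre-dose and at 0.5, 1, 3 and 5 h, kept on ice, and spun to plasma stored at −80 °C. Quantitation was by LC-MS/MS against plasma standard curves (1/x² weighting) after acetonitrile/methanol precipitation with verapamil internal standard. AUC was calculated by trapezoidal integration.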

Sequence of CYP2D6 (P10635 whole entry): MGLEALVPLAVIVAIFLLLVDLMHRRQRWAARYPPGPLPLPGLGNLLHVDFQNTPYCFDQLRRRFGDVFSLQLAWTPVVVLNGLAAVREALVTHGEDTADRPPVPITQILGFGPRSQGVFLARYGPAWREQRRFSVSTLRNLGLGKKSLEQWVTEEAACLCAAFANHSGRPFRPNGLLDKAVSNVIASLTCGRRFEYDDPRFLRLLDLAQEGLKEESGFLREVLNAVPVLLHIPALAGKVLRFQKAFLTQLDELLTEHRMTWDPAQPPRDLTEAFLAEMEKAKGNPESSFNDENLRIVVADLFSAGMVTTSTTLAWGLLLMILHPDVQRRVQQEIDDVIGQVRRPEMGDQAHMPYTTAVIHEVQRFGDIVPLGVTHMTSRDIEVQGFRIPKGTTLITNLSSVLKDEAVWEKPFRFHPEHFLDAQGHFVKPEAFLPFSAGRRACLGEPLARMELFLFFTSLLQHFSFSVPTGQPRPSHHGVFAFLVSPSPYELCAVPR
Sequence of CYP2C9 (P11712 whole entry): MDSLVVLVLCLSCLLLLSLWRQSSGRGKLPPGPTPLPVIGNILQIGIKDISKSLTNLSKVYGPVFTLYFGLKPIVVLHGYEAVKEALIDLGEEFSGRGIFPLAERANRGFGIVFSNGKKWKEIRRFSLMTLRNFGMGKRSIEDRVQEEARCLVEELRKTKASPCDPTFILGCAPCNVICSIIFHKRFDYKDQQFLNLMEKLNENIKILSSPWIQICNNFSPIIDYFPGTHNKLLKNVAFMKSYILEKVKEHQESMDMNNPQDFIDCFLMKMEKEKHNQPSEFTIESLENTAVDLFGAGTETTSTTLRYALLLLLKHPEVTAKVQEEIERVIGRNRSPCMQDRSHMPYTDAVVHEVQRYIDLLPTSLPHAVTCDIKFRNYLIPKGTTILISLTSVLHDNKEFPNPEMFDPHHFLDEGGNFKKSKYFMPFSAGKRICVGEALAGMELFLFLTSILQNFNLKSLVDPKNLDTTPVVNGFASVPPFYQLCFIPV
Sequence of CYP3A4 (P08684 whole entry): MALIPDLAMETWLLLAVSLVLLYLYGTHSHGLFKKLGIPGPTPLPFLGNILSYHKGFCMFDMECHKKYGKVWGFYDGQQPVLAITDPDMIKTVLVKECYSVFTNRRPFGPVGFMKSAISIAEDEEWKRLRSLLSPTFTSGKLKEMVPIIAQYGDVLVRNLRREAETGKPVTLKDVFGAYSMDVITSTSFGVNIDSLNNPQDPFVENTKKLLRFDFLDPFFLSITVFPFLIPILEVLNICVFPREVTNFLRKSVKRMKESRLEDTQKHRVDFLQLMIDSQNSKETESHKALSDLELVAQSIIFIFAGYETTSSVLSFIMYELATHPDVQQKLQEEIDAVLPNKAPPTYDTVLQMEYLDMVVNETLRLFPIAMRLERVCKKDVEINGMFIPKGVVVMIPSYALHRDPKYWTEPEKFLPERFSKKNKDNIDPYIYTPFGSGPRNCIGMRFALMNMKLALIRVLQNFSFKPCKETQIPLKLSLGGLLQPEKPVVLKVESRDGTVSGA
Sequence of CYP2C19 (P33261 whole entry): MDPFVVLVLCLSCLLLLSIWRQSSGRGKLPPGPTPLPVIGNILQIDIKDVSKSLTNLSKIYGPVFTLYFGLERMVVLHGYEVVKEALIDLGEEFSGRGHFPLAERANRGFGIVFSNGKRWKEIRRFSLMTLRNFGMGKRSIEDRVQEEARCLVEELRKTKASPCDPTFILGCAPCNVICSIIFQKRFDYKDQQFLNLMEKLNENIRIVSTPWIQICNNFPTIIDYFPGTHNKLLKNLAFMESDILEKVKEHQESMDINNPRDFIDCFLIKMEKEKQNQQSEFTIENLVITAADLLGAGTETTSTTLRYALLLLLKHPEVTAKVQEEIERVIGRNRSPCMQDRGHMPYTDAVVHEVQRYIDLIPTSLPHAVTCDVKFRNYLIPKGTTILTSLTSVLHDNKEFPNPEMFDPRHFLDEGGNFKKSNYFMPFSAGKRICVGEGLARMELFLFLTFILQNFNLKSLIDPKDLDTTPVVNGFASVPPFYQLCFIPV

In the case of `O=C1CN(/N=C/c2ccc([N+](=O)[O-])o2)C(=O)N1` [nitrofurantoin], the “in vitro efficacy versus E. faecium” value (E. faecium) is listed as “limited in vitro efficacy”.
In the case of `O=C(NNC(=O)c1sc2cc(Cl)ccc2c1Cl)c1ccc([N+](=O)[O-])o1` [JSF-3269], the “inhibition of human cytochrome P450 2C19” value (CYP2C19) is reported as “not a significant inhibitor”, the “exposure (AUC0-24h) dose proportionality” value ([1]; mice, 50, 150 and 300 mg/kg po) is reported as “appeared to plateau between 150 and 300 mg/kg” and the dose tolerability ([1]; mice, doses up to the highest level tested of 300 mg/kg po) is reported as “tolerated”. The “binding to mouse plasma” value [2] was 99.99%, the “inhibition of human cytochrome P450 1A2” value (CYP1A2) was “not a significant inhibitor” and the “intracellular release of NO• (nitrite in supernatant)” value (E. faecium NCTC 7171 [3]) was “no evidence was found to support the intracellular release of NO•”. The “binding to human plasma” value [4] was 99.3%, the MIC (E. faecium EN 2966) was “the same MIC as versus the NCTC 7171 strain” and the MIC (Klebsiella pneumoniae) was > 120 µM. The MIC [5] was 1.9 to 3.8 µM (≈ 0.76 to 1.52 µg/mL), the “inhibition of human cytochrome P450 2D6” value (CYP2D6) was “not a significant inhibitor” and the MIC (Pseudomonas aeruginosa) was > 120 µM. For the same compound, the “inhibition of human cytochrome P450 2C9” value (CYP2C9) was “not a significant inhibitor”, the MIC (Staphylococcus aureus) was 16 µM (≈ 6.4 µg/mL) and the MIC (Acinetobacter baumannii) was > 120 µM. The “inhibition of human cytochrome P450 3A4” value (CYP3A4) was “not a significant inhibitor” and the MBC (E. faecium NCTC 7171 [6]) was 7.7 to 15 µM (≈ 3.08 to 6 µg/mL).
Compound `O=C(NNC(=O)c1cc2cc(C(F)(F)F)cc(Cl)c2s1)c1ccc([N+](=O)[O-])o1` [Compound 25] has an AUC(0-t) [7] of 111000 ng·h/mL.
`O=C(NNC(=O)c1cc2ccccc2s1)c1ccc([N+](=O)[O-])o1` [JSF-2827, N'-(benzo[b]thiophene-2-carbonyl)-5-nitrofuran-2-carbohydrazide] gave an MIC [5] of 0.75 µM (≈ 0.248 µg/mL).
With `O=C(NNC(=O)c1cc2cc(Cl)cc(Cl)c2s1)c1ccc([N+](=O)[O-])o1` [Compound 22] the AUC(0-t) [7] was 43800 ng·h/mL.
